Screening results as filed in PubChem BioAssay.
RanGTP-Imp inh: inhibitors of RanGTP-importin-beta interaction, primary screen, biochemical, FRET, CFP-Ran, YFP-importin-beta, homogeneous. Ran GTPase (GTP-bound) - importin-beta complex. cell-free CFP-Ran/YFP-importin-beta FRET ratio. inhibition, % (no concentration beside the values). hit rate 1.1% among 300,000;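 active means more than half of the replicate wells show a fall in the fluorescence ratio signal beyond about 16%, limit read from the data, passing the limit was not always enough; inconclusive means exactly half of the replicate wells pass the set limit; inactive means fewer than half of replicates pass the limit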
Hck-Nef inh: inhibitors of Nef-activated human Hck kinase, primary screen, biochemical, Z-Lyte FRET, 384-well, Hck-YEEI. Tyrosine-protein kinase HCK (Homo sapiens), P08631. Recombinant Hck-YEEI plus Nef, Z-Lyte FRET kinase assay. inhibition, % at 20 µM. hit rate 0.68% among 220,000. AID 463187, 2010;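 active means Hck-Nef kinase inhibition above about 50%, limit read from the data; inactive means inhibition below that limit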
Runt-SMMHC FRET: inhibitors of RUNX1 Runt–CBFb-SMMHC binding, primary screen, biochemical, FRET, Cerulean-Runt, Venus-CBFb-SMMHC, uHTS | AID 1434, 2008 | hit rate 0.74% among 220,000 | Cerulean-Runt/Venus-CBFb-SMMHC FRET ratio 530/480, 1 h | inhibition, % at 20 µM | Runt-related transcription factor 1 (Homo sapiens) + Core-binding factor subunit beta …;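 active means mean inhibition across duplicate retests at 20 µM reaching about 50%, limit read from the data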;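 further: inhibitors lower the FRET ratio by blocking Runt binding to CBFb-SMMHC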
Target sequence (Q01196 whole entry, looked up): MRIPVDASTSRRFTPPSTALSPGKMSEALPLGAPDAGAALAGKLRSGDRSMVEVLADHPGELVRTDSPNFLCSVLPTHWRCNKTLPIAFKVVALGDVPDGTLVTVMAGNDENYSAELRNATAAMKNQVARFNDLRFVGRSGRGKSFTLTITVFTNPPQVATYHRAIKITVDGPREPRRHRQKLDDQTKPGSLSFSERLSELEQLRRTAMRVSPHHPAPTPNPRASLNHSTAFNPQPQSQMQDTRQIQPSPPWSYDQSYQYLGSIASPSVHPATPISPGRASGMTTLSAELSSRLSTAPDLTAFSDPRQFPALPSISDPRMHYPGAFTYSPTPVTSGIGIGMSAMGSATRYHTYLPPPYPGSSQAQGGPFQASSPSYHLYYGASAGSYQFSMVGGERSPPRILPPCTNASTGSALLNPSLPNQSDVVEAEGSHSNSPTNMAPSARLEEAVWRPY
Target sequence (Q13951 whole entry, looked up): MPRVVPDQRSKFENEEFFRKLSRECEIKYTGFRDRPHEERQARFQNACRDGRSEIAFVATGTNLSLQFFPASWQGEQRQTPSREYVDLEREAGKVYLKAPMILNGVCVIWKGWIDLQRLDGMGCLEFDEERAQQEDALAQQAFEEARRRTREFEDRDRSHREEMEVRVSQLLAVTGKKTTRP
Tb hexokinase: Trypanosoma brucei hexokinase 1 inhibitors, primary screen, biochemical, G6PDH-coupled NADH absorbance, MLSCN library; inhibition, % at 10 µM; hit rate 0.11% among 220,000; recombinant TbHK1, G6PDH-coupled NADH A340;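 active means inhibition of 50% or more in the single-dose primary screen; inactive means inhibition below 50%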
Runt-CBFb FRET: inhibitors of RUNX1 Runt–CBFb binding, primary screen, biochemical, FRET, Cerulean-Runt, Venus-CBFb, uHTS. Runt-related transcription factor 1 (Homo sapiens) + Core-binding factor subunit beta …. Cerulean-Runt/Venus-CBFb FRET ratio 530/480, 1 h. inhibition, % at 20 µM. hit rate 0.46% among 220,000;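 active means inhibition over about 50% at 20 µM in the single-dose screen, limit read from the data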
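Measured by: fluorescence energy transfer, 422 nm excitation, 530/480 nm emission; test system: Cerulean-tagged RUNX1 Runt domain (FRET donor) fusion protein; buffer or medium: Tris pH 7.5 buffer with BSA; compound: one dose, 20 µM compound, 1% DMSO; times: two 1 h room-temperature incubations shielded from light; benchmarks: unlabeled CBFb 5 µM, positive control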
YIC counter: YIC intramolecular FRET probe signal interference, dose response, counter-screen for RanGTP-importin-beta inhibitor project, biochemical, fluorescence FRET. AID 435026, 2010. shares compounds with RanGTP-Imp inh. Purified YIC probe, intramolecular FRET ratio YFP/CFP. IC50, µM. hit rate 40% among 1,000;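 active means fitted half-maximal inhibitory concentration no more than tenfold above the top dose tested; inconclusive means flat fit with 30 to 70% activity, or poor fit; inactive means half-maximal concentration beyond tenfold above the top dose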
Hck-Nef confirm: retest of Hck:Nef kinase inhibitor hits, confirmation, biochemical, Z-Lyte FRET, 384-well, p-Tyr peptide counterscreen; AID 463188, 2010; shares compounds with Hck-Nef inh; calls only at 10 µM; hit rate 28% among 1,300; Recombinant Hck-YEEI:Nef, Z-Lyte FRET kinase assay;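 active means average inhibition of at least 50%, with Z-scores no higher than 3 in both the phospho-tyrosine peptide and fluorescence counterscreens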
Of the large screens only hits and unclear results are named; the others gave an inactive call (follow-up assays come after a bar, where shown). Most compounds without a hit are left out; they make up all but 1.9% or so of the library.

COc1ccc(OC)c(-n2c(N)c(C(=O)NCC3CCCO3)c3nc4ccccc4nc32)c1 (centres undefined)	none
O=C(O)c1ccccc1C(=O)Nc1ccc(Br)c2cccnc12	RanGTP-Imp inh 17 | YIC counter inactive
COc1ccc(OC)c(S(=O)(=O)N2CCCC(C(=O)N3CCCCCC3)C2)c1 (centres undefined)	none (no result: Hck-Nef inh, Runt-SMMHC FRET, Tb hexokinase, Runt-CBFb FRET)
COc1cc(/C=C(\C#N)C(=O)Nc2cccc3ncccc23)cc(OC)c1OC	RanGTP-Imp inh 36.3 | YIC counter inactive
COC(=O)Cc1c(C)c2cc(Cl)c(OC(=O)c3ccco3)cc2oc1=O	RanGTP-Imp inh 47, Hck-Nef inh 102, Runt-SMMHC FRET 141, Runt-CBFb FRET 98 | YIC counter 21
CCc1cc(=O)oc2c(CNCc3ccc(OC)cc3OC)c(O)c(Cl)cc12	RanGTP-Imp inh 34 (no result: Hck-Nef inh, Runt-SMMHC FRET, Tb hexokinase, Runt-CBFb FRET) | YIC counter 32
O=C(CSc1nc2ccccc2s1)Nc1cc(S(=O)(=O)N2CCOCC2)ccc1O	none
CCOC(=O)Cc1csc(NS(=O)(=O)c2ccc3c4c(cccc24)C(=O)N3CC)n1	none
N=c1oc2ccccc2cc1C(=O)Nc1ccccc1	none (no result: Hck-Nef inh, Runt-SMMHC FRET, Tb hexokinase, Runt-CBFb FRET)
CC(=O)Nc1ccc(S(=O)(=O)NCc2nc(-c3cccc(C)c3)no2)cc1	RanGTP-Imp inh 15 (no result: Hck-Nef inh, Runt-SMMHC FRET, Tb hexokinase, Runt-CBFb FRET) | YIC counter 39
Cc1cccc2cc(C#N)c(NCCNC(=O)COc3ccccc3)nc12	RanGTP-Imp inh 19.9 | YIC counter 27
Cc1ccc(CN2CCN(Cc3ccc4cc(F)ccc4n3)CC2CCO)o1 (centres undefined)	none
COC(=O)C1=CN(Cc2cccs2)C=C(C(=O)OC)C1c1ccc(OC)cc1OC	RanGTP-Imp inh 39.9, Hck-Nef inh 67.7, Runt-SMMHC FRET 91.1, Runt-CBFb FRET 105.2 | YIC counter 6.99
Cc1cccc2cc(C#N)c(NCc3ccccc3)nc12	RanGTP-Imp inh inconclusive
Cc1ccc(S(=O)(=O)Oc2ccc(C3C4=C(CCCC4=O)OC4=C3C(=O)CCC4)cc2)cc1	none (no result: Runt-CBFb FRET)
Cc1ccc2cc(CCNC(=O)C3CCCCC3)c(=O)[nH]c2c1C	none (no result: Hck-Nef inh, Runt-SMMHC FRET, Tb hexokinase, Runt-CBFb FRET)
Cc1sc2c(c1C)C(=O)NC(c1ccccc1F)N2 (centres undefined)	RanGTP-Imp inh 24.3 | YIC counter inactive
Cc1cc(C(=O)COC(=O)c2nc3nccc(C)n3n2)c(C)n1CC1CCCO1 (centres undefined)	RanGTP-Imp inh 21.2 | YIC counter inactive
O=C(Nc1sc2c(c1C(=O)NCc1ccco1)CCCC2)c1ccc2c(c1)OCO2	RanGTP-Imp inh inconclusive, Runt-SMMHC FRET 65
C[C@@H]1CCCCO[C@H](CN(C)Cc2ccc3c(c2)OCO3)[C@@H](C)CN([C@H](C)CO)C(=O)c2cc(NC(=O)CCCN(C)C)ccc2O1	none (no result: RanGTP-Imp inh, Hck-Nef inh, Runt-SMMHC FRET, Tb hexokinase, Runt-CBFb FRET) | YIC counter inactive
O=C(Nc1ccnc(-c2ccncc2)n1)c1ccc(Cl)cc1	RanGTP-Imp inh 23 | YIC counter inactive
CC(=O)Cc1nsc(NC(=O)c2ccc(-c3cc(C(F)(F)F)ccc3Cl)o2)n1	none
CCCCN(C)C(=O)c1cccc(OC2CCN(CC(C)(C)C)CC2)c1	RanGTP-Imp inh 17 (no result: Hck-Nef inh, Runt-SMMHC FRET, Tb hexokinase, Runt-CBFb FRET) | YIC counter inactive
CCOc1ccc(C2C(C(=O)OC)=CN(CCOC)C=C2C(=O)OC)cc1	RanGTP-Imp inh 20.6, Hck-Nef inh 58.1, Runt-SMMHC FRET 106.9, Runt-CBFb FRET 101.6 | YIC counter 15.1
CCOC(=O)C1(CC2CCCCO2)CCN(C(=O)Nc2ccc3c(c2)OCO3)CC1 (centres undefined)	RanGTP-Imp inh 21.7 | YIC counter inactive
O=c1[nH]c(CSc2nc(-c3ccccc3)cs2)nc2ccccc12	none
CN(Cc1c(O)ccc2c1oc(=O)c1ccccc12)C1CCCCC1	none
Cn1c(=O)c2ccccc2n(CC(=O)N2CCCc3ccccc32)c1=O	none (no result: Hck-Nef inh, Runt-SMMHC FRET, Tb hexokinase, Runt-CBFb FRET)
